Results from ChEMBL document CHEMBL4014261, “Design, Synthesis, and Antimicrobial Evaluation of a Novel Bone-Targeting Bisphosphonate-Ciprofloxacin Conjugate for the Treatment of Osteomyelitis Biofilms” (J Med Chem, 2017).
Values after ≈ are worked out from the molar mass of the structure shown. Active and inactive are the calls of the source. The calls are words filed in the database; no cut-off is given here.

Legend:
Staphylococcus aureus [1] = experiment: Antibiofilm activity against Staphylococcus aureus ATCC 6538 assessed as CFU counts at 200 ug/mL pretreated with HA for 24 hrs followed by organism inoculation measured after 24 hrs (reference value: 4.5 x 10^10CFU); assay type: functional
Hydroxyapatite = experiment: Binding affinity to Hydroxyapatite at 1.95 to 250 ug/mL up to 24 hrs by spectroscopic analysis
Method in brief: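 HA spherules (final 10 mg/mL) in TSB were mixed with compound (final 0.24–250 mg/L). Absorbance at 275 nm was read at 0 h and after 24 h at 37 °C with shaking, and relative compound concentration was derived by comparing the two readings.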

Rattus norvegicus [2] = experiment: Toxicity in jawbone peri-implant osteomyelitis Sprague-Dawley rat model infected with Aggregatibacter actinomycetemcomitans assessed as signs of gross tolerability issue at 0.1 to 10 mg/kg, ip single dose measured after 1 week post pharmacotherapy; assay type: organism-based; details: in vivo, 168 h
Method in brief: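 Rats carried two *Aa* (D7S-1) biofilm-coated miniature titanium implants (10^9 CFU) in the palatal bone, one on each side. Dosing began one week after surgery: a single intraperitoneal injection under anesthesia, in sterile physiological saline, with 2 rats per group. Injection-site reactions and gross tolerability were observed during therapy. Animals were euthanized one week after pharmacotherapy.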

Staphylococcus aureus [3] = experiment: Antibiofilm activity against Staphylococcus aureus ATCC 6538 assessed as CFU counts at 100 ug/mL pretreated with HA for 24 hrs followed by organism inoculation measured after 24 hrs (reference value: 4.5 x 10^10CFU); assay type: functional
Method in brief: (§1)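 HA discs were soaked 24 h at 37 °C in 2 mL compound solution, with DMSO or phosphate-buffer controls, then rinsed 3× with sterile water. Discs were inoculated with 2 mL of 0.5 McFarland S. aureus ATCC 6538 for biofilm formation. Biofilm CFU were counted after 24 h growth.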

Staphylococcus aureus [4] = experiment: Antibacterial activity against methicillin-resistant Staphylococcus aureus MR4-CIPS planktonic cells after 24 hrs by microdilution assay; assay type: functional
Method in brief: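 Broth microdilution: 100 µL of 1 × 10^5 CFU/mL inoculum with graded compound concentrations, read at 580 nm before and after 24 h at 37 °C with shaking to prevent biofilm formation. Relative cell number is taken against medium + microbes controls, with 1% DMSO in the ciprofloxacin control. Growth is confirmed by 48 h subculture in fresh medium and by plating. MIC is expressed as parent-antibiotic equivalents.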

Staphylococcus aureus [5] = experiment: Antibiofilm activity against Staphylococcus aureus ATCC 6538 assessed as CFU counts at 400 ug/mL pretreated with HA for 24 hrs followed by organism inoculation measured after 24 hrs (reference value: 4.5 x 10^10CFU); assay type: functional
Staphylococcus aureus [6] = experiment: Antibacterial activity against methicillin-sensitive Staphylococcus aureus isolate 2 planktonic cells after 24 hrs by microdilution assay; assay type: functional; details: isolate 2, 24 h
Method in brief: (§2)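 Planktonic cells at 1 × 10^5 CFU/mL were exposed to compound, and A580 was read at 0 h and after 24 h at 37 °C with shaking. Controls were medium plus microbes, with 1% (v/v) DMSO where the solvent was used. Relative cell number was calculated against the control. Results were confirmed by subculture in fresh medium (48 h, 37 °C) and plating. Conjugate concentrations were expressed as parent-antibiotic equivalents.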

Staphylococcus aureus [7] = experiment: Antibacterial activity against methicillin-sensitive Staphylococcus aureus ATCC 6538 planktonic cells after 24 hrs by microdilution assay; assay type: functional; details: ATCC 6538, 24 h; method in brief: as §2
Staphylococcus aureus [8] = experiment: Antibacterial activity against methicillin-sensitive Staphylococcus aureus ATCC 6538 planktonic cells at pH 5 after 24 hrs by microdilution method; assay type: functional; details: ATCC 6538, 24 h
Method in brief: (§3)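 Planktonic ATCC 6538 was tested by microdilution in medium adjusted to pH 5 or pH 7.4 with KOH or HCl, with pH checked by universal indicator. MIC50 was determined at each pH.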

Staphylococcus aureus [9] = experiment: Antibiofilm activity against Staphylococcus aureus ATCC 6538 assessed as CFU counts at 5 ug/mL pretreated with HA for 24 hrs followed by organism inoculation measured after 24 hrs (reference value: 4.5 x 10^10CFU); assay type: functional; method in brief: as §1
Rattus norvegicus [10] = experiment: Toxicity in jawbone peri-implant osteomyelitis Sprague-Dawley rat model infected with Aggregatibacter actinomycetemcomitans assessed as signs of gross tolerability at 0.3 mg/kg, ip administered 3 times per week measured after 1 week post pharmacotherapy; assay type: organism-based; details: in vivo, 168 h
Method in brief: (§4)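 Rats bearing infected palatal implants received i.p. dosing in sterile saline. They were observed during therapy for cutaneous injection-site reactions, inflammation and gross tolerability issues, and were euthanized one week after pharmacotherapy.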

Staphylococcus aureus [11] = experiment: Antibacterial activity against methicillin-sensitive Staphylococcus aureus isolate 4 planktonic cells after 24 hrs by microdilution assay; assay type: functional; details: isolate 4, 24 h; method in brief: as §2
Staphylococcus aureus [12] = experiment: Bactericidal activity against Staphylococcus aureus ATCC 6538 biofilm using hydroxyapatite as substrate assessed as reduction in colony forming units after 24 hrs; assay type: functional
Method in brief: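 Biofilms were started from a 1 McFarland suspension, allowed to adhere 4 h at 37 °C on HA discs or polystyrene well bottoms, then rinsed. They were exposed 24 h at 37 °C to TSB containing 0.24–125 mg/L compound. Cells were detached in 0.5% saponin by 1 min vortexing, serially diluted and plated on Columbia (S. aureus) or MacConkey (P. aeruginosa) agar, 37 °C, 24 h. Read-out was mean CFU/mm² ± SEM; HA area was measured by X-ray tomography.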

Staphylococcus aureus [13] = experiment: Antibiofilm activity against Staphylococcus aureus ATCC 6538 assessed as CFU counts at 1 ug/mL pretreated with HA for 24 hrs followed by organism inoculation measured after 24 hrs (reference value: 4.5 x 10^10CFU); assay type: functional; method in brief: as §1
Staphylococcus aureus [14] = experiment: Ratio of MIC50 for methicillin-sensitive Staphylococcus aureus ATCC 6538 planktonic cells at pH 5 to MIC50 for methicillin-sensitive Staphylococcus aureus ATCC 6538 planktonic cells at pH 7.4; assay type: functional; method in brief: as §3
[15] = test system: Aggregatibacter actinomycetemcomitans; experiment: Antibiofilm activity against Aggregatibacter actinomycetemcomitans D7S-5 using hydroxyapatite as substrate at >15 ug/mL after 24 hrs; assay type: functional
Staphylococcus aureus [16] = experiment: Antibiofilm activity against Staphylococcus aureus ATCC 6538 assessed as CFU counts at 10 ug/mL pretreated with HA for 24 hrs followed by organism inoculation measured after 24 hrs (reference value: 4.5 x 10^10CFU); assay type: functional; method in brief: as §1
Staphylococcus aureus [17] = experiment: Antibiofilm activity against Staphylococcus aureus ATCC 6538 assessed as reduction in bacterial adherence to HA at 0.24 to 7.8 ug/ml pretreated with HA for 24 hrs followed by organism inoculation measured after 24 hrs; assay type: functional
Method in brief: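 HA spherules (final 10 mg/mL) in TSB were preincubated 24 h at 37 °C with shaking with compound (final 0.12–250 mg/L), then pelleted and the supernatant discarded. They were inoculated with 1 mL S. aureus at 10^5 CFU/mL. A580 was read at 0 and 24 h (37 °C, shaking) against controls without spherules and spherules without compound; spherules were also plated for CFU.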

Rattus norvegicus [18] = experiment: Toxicity in jawbone peri-implant osteomyelitis Sprague-Dawley rat model infected with Aggregatibacter actinomycetemcomitans assessed as cutaneous injection-site reactions at 0.1 to 10 mg/kg, ip single dose measured after 1 week post pharmacotherapy; assay type: organism-based; details: in vivo, 168 h; method in brief: as §4

O=C(O)c1cn(C2CC2)c2cc(N3CCN(C(=O)Oc4ccc(CC(P(=O)(O)O)P(=O)(O)O)cc4)CC3)c(F)cc2c1=O
Activity (Staphylococcus aureus [1]): Active
Activity (Hydroxyapatite): Active
Activity (Rattus norvegicus [2]): Non-Toxic
Activity (Staphylococcus aureus [3]): Active
MIC (Staphylococcus aureus [4]): 15.6 µg/mL (≈ 24.4 µM)
Activity (Staphylococcus aureus [5]): Active
MIC (Staphylococcus aureus [6]): 0.49 µg/mL (≈ 0.766 µM)
MIC (Staphylococcus aureus [7]): 31.2 µg/mL (≈ 48.8 µM)
MIC50 (Staphylococcus aureus [8]): 7.81 µg/mL (≈ 12.2 µM)
MIC90 (Staphylococcus aureus [8]): 31.2 µg/mL (≈ 48.9 µM)
Activity (Staphylococcus aureus [9]): 3.3 ×10⁹ CFU
Activity (Rattus norvegicus [10]): Non-Toxic
MIC (Staphylococcus aureus [11]): 3.9 µg/mL (≈ 6.1 µM)
MBIC50 (Staphylococcus aureus [12]): 16 µg/mL
MBIC90 (Staphylococcus aureus [12]): 100 µg/mL
Activity (Staphylococcus aureus [13]): 7.1 ×10¹⁰ CFU
Ratio (Staphylococcus aureus [14]): 0.5
Activity [15]: Active
Activity (Staphylococcus aureus [16]): Active
Activity (Staphylococcus aureus [17]): Active
Activity (Rattus norvegicus [18]): Non-Toxic
